Assays:
[1] = Synergistic cytotoxicity against mouse L5178 cells assessed as combination index at ED50 using 300:1 test compound to doxorubicin ratio after 48 hrs by MTT-based checkerboard microplate method; assay type: functional
In short: (§1)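 Checkerboard microplate combinations of compound with doxorubicin at constant molar ratios. 5 × 10^4 cells/well in McCoy's 5A, 48 h at 37°C, 5% CO2. MTT added to 0.5 mg/mL final for 4 h, SDS/HCl overnight, OD read at 540 and 630 nm. Combination indices derived per ratio for 50%, 75% and 90% growth inhibition by median-effect analysis.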

[2] = Synergistic cytotoxicity against mouse L5178 cells expressing human ABCB1 assessed as combination index at ED50 using 7.5:1 test compound to doxorubicin ratio after 48 hrs by MTT-based checkerboard microplate method; assay type: functional; in short: as §1
[3] = Synergistic cytotoxicity against mouse L5178 cells assessed as combination index at ED75 using 37.5:1 test compound to doxorubicin ratio after 48 hrs by MTT-based checkerboard microplate method; assay type: functional; in short: as §1
[4] = Synergistic cytotoxicity against mouse L5178 cells assessed as combination index at ED50 using 75:1 test compound to doxorubicin ratio after 48 hrs by MTT-based checkerboard microplate method; assay type: functional; in short: as §1
[5] = Synergistic cytotoxicity against mouse L5178 cells assessed as combination index at ED90 using 75:1 test compound to doxorubicin ratio after 48 hrs by MTT-based checkerboard microplate method; assay type: functional; in short: as §1
[6] = Synergistic cytotoxicity against mouse L5178 cells assessed as combination index at ED50 using 600:1 test compound to doxorubicin ratio after 48 hrs by MTT-based checkerboard microplate method; assay type: functional; in short: as §1
[7] = molecular target: ABCB1 (P-glycoprotein) (Homo sapiens, UniProt P08183); assay: Inhibition of human ABCB1 expressed in mouse L5178 cells assessed as increase in rhodamine-123 accumulation at 20 uM after 10 mins by flow cytometric analysis relative to control; assay type: cell-based; settings: mouse L5178 cells expressing human ABCB1, probe rhodamine-123
In short: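 Cells at 2 × 10^6/mL were preincubated 10 min with compound. Rhodamine 123 then added to 5.2 µM final, 20 min at 37 °C. Cells washed twice in PBS, resuspended and read by flow cytometry. Percent inhibition was scaled between MDR-cell accumulation (0%) and parental L5178 accumulation (100%). Controls: 100 nM tariquidar (positive) and 2% DMSO (negative).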

[8] = Synergistic cytotoxicity against mouse L5178 cells assessed as combination index at ED90 using 600:1 test compound to doxorubicin ratio after 48 hrs by MTT-based checkerboard microplate method; assay type: functional; in short: as §1
[9] = Synergistic cytotoxicity against mouse L5178 cells expressing human ABCB1 assessed as combination index at ED75 using 7.5:1 test compound to doxorubicin ratio after 48 hrs by MTT-based checkerboard microplate method; assay type: functional; in short: as §1
[10] = Synergistic cytotoxicity against mouse L5178 cells assessed as combination index at ED75 using 150:1 test compound to doxorubicin ratio after 48 hrs by MTT-based checkerboard microplate method; assay type: functional; in short: as §1
[11] = Synergistic cytotoxicity against mouse L5178 cells expressing human ABCB1 assessed as combination index at ED90 using 7.5:1 test compound to doxorubicin ratio after 48 hrs by MTT-based checkerboard microplate method; assay type: functional; in short: as §1
[12] = Synergistic cytotoxicity against mouse L5178 cells expressing human ABCB1 assessed as combination index at ED90 using 30:1 test compound to doxorubicin ratio after 48 hrs by MTT-based checkerboard microplate method; assay type: functional; in short: as §1
[13] = Synergistic cytotoxicity against mouse L5178 cells expressing human ABCB1 assessed as combination index at ED75 using 15:1 test compound to doxorubicin ratio after 48 hrs by MTT-based checkerboard microplate method; assay type: functional; in short: as §1
[14] = Synergistic cytotoxicity against mouse L5178 cells expressing human ABCB1 assessed as combination index at ED50 using 3.75:1 test compound to doxorubicin ratio after 48 hrs by MTT-based checkerboard microplate method; assay type: functional; in short: as §1
[15] = Synergistic cytotoxicity against mouse L5178 cells assessed as combination index at ED75 using 75:1 test compound to doxorubicin ratio after 48 hrs by MTT-based checkerboard microplate method; assay type: functional; in short: as §1
[16] = Cytotoxicity against mouse L5178 cells after 48 hrs by MTT assay; assay type: functional, cell-based; settings: L5178, 48 h
In short: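 Parental mouse lymphoma L5178 and the MDR line made by pHa MDR1/A retrovirus transfection, selected with 60 µg/L colchicine. Grown in McCoy's 5A with horse serum at 37°C, 5% CO2. 5 x 10^4 cells/well, serial compound dilutions, 48 h. MTT added to 0.5 mg/mL final for 4 h, then 10% SDS in 0.01 M HCl overnight, OD read at 540 and 630 nm. IC50 taken as median cytotoxic activity (Dm) from control lanes of checkerboard plates, n=2.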

[17] = Synergistic cytotoxicity against mouse L5178 cells assessed as combination index at ED90 using 150:1 test compound to doxorubicin ratio after 48 hrs by MTT-based checkerboard microplate method; assay type: functional; in short: as §1
[18] = Synergistic cytotoxicity against mouse L5178 cells expressing human ABCB1 assessed as combination index at ED90 using 15:1 test compound to doxorubicin ratio after 48 hrs by MTT-based checkerboard microplate method; assay type: functional; in short: as §1
[19] = system: SiHa; assay: Antiproliferative activity against human SiHa cells after 72 hrs by MTT assay; assay type: functional, cell-based
In short: (§2)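 Cells grown in MEM with 10% FCS, 1% non-essential amino acids and 1% penicillin-streptomycin. Seeded at 5000 cells/well, exposed to 0.1–30.0 µM compound for 72 h. MTT (5 mg/ml solution) was then added for 4 h, formazan dissolved in DMSO, and absorbance read at 545 nm. Cisplatin served as positive control. IC50 came from sigmoidal dose–response fits (log inhibitor vs normalized response, variable slope).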

[20] = Synergistic cytotoxicity against mouse L5178 cells assessed as combination index at ED90 using 300:1 test compound to doxorubicin ratio after 48 hrs by MTT-based checkerboard microplate method; assay type: functional; in short: as §1
[21] = system: MDA-MB-231; assay: Antiproliferative activity against human MDA-MB-231 cells after 72 hrs by MTT assay; assay type: functional, cell-based; settings: MDA-MB-231, 72 h; in short: as §2
[22] = Synergistic cytotoxicity against mouse L5178 cells expressing human ABCB1 assessed as combination index at ED75 using 3.75:1 test compound to doxorubicin ratio after 48 hrs by MTT-based checkerboard microplate method; assay type: functional; in short: as §1
[23] = Synergistic cytotoxicity against mouse L5178 cells expressing human ABCB1 assessed as combination index at ED75 using 60:1 test compound to doxorubicin ratio after 48 hrs by MTT-based checkerboard microplate method; assay type: functional; in short: as §1
[24] = Synergistic cytotoxicity against mouse L5178 cells expressing human ABCB1 assessed as combination index at ED90 using 60:1 test compound to doxorubicin ratio after 48 hrs by MTT-based checkerboard microplate method; assay type: functional; in short: as §1
[25] = Synergistic cytotoxicity against mouse L5178 cells assessed as combination index at ED90 using 37.5:1 test compound to doxorubicin ratio after 48 hrs by MTT-based checkerboard microplate method; assay type: functional; in short: as §1
[26] = system: MCF7; assay: Antiproliferative activity against human MCF7 cells after 72 hrs by MTT assay; assay type: functional, cell-based; settings: MCF7, 72 h; in short: as §2
[27] = Synergistic cytotoxicity against mouse L5178 cells assessed as combination index at ED75 using 600:1 test compound to doxorubicin ratio after 48 hrs by MTT-based checkerboard microplate method; assay type: functional; in short: as §1
[28] = system: HeLa; assay: Antiproliferative activity against human HeLa cells after 72 hrs by MTT assay; assay type: functional, cell-based; in short: as §2

Sequence of ABCB1 (P-glycoprotein) (P08183 whole entry): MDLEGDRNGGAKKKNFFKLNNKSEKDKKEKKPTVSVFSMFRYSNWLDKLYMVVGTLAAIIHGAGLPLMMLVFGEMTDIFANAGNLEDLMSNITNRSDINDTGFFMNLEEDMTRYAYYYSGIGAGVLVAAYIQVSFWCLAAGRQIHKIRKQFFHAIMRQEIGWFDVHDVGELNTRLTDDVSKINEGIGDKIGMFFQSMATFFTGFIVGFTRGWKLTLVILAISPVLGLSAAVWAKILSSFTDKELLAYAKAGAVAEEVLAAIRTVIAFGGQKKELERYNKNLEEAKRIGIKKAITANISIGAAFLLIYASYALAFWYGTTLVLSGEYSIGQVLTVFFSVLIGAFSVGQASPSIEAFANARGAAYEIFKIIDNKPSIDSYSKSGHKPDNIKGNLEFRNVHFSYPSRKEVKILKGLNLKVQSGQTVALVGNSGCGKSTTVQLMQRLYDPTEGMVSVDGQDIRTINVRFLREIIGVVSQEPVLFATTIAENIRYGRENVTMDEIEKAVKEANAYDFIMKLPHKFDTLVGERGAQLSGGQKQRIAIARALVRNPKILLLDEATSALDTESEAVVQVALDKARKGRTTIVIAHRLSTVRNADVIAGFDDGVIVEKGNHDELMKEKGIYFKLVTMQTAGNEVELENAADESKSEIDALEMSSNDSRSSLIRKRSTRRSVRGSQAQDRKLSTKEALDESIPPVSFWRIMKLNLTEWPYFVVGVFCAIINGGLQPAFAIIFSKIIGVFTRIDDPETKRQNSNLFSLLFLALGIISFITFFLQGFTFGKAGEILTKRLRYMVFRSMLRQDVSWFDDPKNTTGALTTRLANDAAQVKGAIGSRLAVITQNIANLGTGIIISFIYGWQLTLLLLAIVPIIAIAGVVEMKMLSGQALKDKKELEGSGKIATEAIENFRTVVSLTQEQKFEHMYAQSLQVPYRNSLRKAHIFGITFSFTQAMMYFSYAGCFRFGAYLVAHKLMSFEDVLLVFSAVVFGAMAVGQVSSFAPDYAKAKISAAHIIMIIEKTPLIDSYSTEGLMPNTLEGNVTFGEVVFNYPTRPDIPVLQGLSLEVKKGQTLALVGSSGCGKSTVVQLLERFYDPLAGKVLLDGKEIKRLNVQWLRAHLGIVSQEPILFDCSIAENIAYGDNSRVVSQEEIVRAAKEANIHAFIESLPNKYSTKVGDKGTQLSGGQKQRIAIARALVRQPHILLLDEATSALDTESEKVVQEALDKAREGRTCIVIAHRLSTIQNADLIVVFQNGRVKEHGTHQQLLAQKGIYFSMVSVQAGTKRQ

Row | SMILES | CI [1] | CI [2] | CI [3] | CI [4] | CI [5] | CI [6] | inhibition at 10 min, 20 µM [7] [%] | CI [8] | CI [9] | CI [10] | CI [11] | CI [12] | CI [13] | CI [14] | CI [15] | IC50 [16] [µM] | CI [17] | CI [18] | IC50 [19] [µM] | CI [20] | further results
1 | CC(C)(O)CC[C@H]1OC(C)(C)O[C@]1(C)[C@H]1CC=C2C3=C/C(=N\OC(C)(C)C)[C@@H]4C[C@H]5OC(C)(C)O[C@H]5C[C@]4(C)[C@H]3CC[C@@]21C | 0.77 | 0.27 | 0.85 | 1.31 | 0.83 | 0.83 | 94 | 0.98 | 0.24 | 0.85 | 0.23 | 0.41 | 0.27 | 0.31 | 1.03 | 63.8 | 0.84 | 0.28 | 14.2 | 1.02 | IC50 [21]: 16.9 µM; CI [22]: 0.26; CI [23]: 0.57; CI [24]: 0.64; CI [25]: 0.64; IC50 [26]: 19.3 µM; CI [27]: 0.89; IC50 [28]: 26.1 µM
2 | C=CCO/N=C1/C=C2C3=CC[C@H]([C@@]4(C)OC(C)(C)O[C@@H]4CCC(C)(C)O)[C@@]3(C)CC[C@@H]2[C@@]2(C)C[C@@H]3OC(C)(C)O[C@@H]3C[C@@H]12 | 0.73 | 0.22 | 0.47 | 0.58 | 0.44 | 0.88 | 103 | 1.12 | 0.17 | 0.63 | 0.15 | 0.34 | 0.22 | 0.25 | 0.5 | 55.3 | 0.8 | 0.22 | > 30 | 1.07 | IC50 [21]: 29.4 µM; CI [22]: 0.15; CI [23]: 0.39; CI [24]: 0.39; CI [25]: 0.47; IC50 [26]: 24.2 µM; CI [27]: 0.99; IC50 [28]: > 30 µM
3 | CC(C)(O)CC[C@H]1OC(C)(C)O[C@]1(C)[C@H]1CC=C2C3=C/C(=N/OC(C)(C)C)[C@@H]4C[C@H]5OC(C)(C)O[C@H]5C[C@]4(C)[C@H]3CC[C@@]21C | 1.05 | 0.34 | 0.59 | 0.82 | 0.55 | 0.88 | 78.8 | 0.94 | 0.26 | 0.63 | 0.23 | 0.31 | 0.32 | 0.42 | 0.67 | 63.2 | 0.79 | 0.33 | 8.14 | 1.07 | IC50 [21]: 15.7 µM; CI [22]: 0.29; CI [23]: 0.5; CI [24]: 0.53; CI [25]: 0.66; IC50 [26]: 17.3 µM; CI [27]: 0.91; IC50 [28]: 20.7 µM

Source: ChEMBL document CHEMBL4145462, “Nitrogen-containing ecdysteroid derivatives vs. multi-drug resistance in cancer: Preparation and antitumor activity of oximes, oxime ethers and a lactam” (Eur J Med Chem, 2018)
